Activity calls are given as the source filed them. The rule behind the calls is not given here.
Experiments:
[1] = molecular target: Voltage-gated inwardly rectifying potassium channel KCNH2 (Homo sapiens, UniProt Q12809); experiment: Inhibition of human ERG at 10 uM
[2] = molecular target: T1, Muscarinic acetylcholine receptor M2 (Homo sapiens, UniProt P08172); experiment: Inhibition of human muscarinic M2 receptor at 10 uM
T1 sequence (P08172 whole entry): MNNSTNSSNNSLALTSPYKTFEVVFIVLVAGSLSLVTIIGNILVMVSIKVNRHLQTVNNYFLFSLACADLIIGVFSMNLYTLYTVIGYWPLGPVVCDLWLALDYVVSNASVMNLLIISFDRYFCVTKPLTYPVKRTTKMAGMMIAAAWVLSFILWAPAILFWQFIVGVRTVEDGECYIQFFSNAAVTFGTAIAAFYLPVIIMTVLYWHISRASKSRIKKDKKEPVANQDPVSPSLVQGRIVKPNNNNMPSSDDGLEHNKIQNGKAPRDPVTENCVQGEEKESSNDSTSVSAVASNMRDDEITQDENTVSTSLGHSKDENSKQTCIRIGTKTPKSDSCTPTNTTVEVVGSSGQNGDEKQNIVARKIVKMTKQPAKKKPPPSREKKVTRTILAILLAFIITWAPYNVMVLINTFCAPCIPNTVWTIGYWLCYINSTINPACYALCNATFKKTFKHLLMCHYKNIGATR

HEK293 = experiment: Effect on cadmium induced toxicity in wild type human HEK293 cells assessed as cell survival at 1 to 10 uM incubated for 24 hrs by XTT assay; format: functional, cell-based; conditions: dose 1-10 µM
Procedure, shortened: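 HEK293 wt or HEK-hTRPV6 cells in DMEM with 10% FBS, glutamine, penicillin/streptomycin and non-essential amino acids. Seeded at 1.5 x 10⁴ cells/well and left 24 h, then given CdCl2 at 50 to 0.05 µM with or without test compound at 1.0 or 10 µM; blank was 0.01% DMSO. Incubation 24 h at 37 °C. XTT/PMS read for 2 h at A450−A650, as % viable versus blank. n = 4/concentration, 2 independent experiments.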

D(2) dopamine receptor = D(2) dopamine receptor (Homo sapiens, UniProt P14416); experiment: Inhibition of human dopamine D2S receptor at 10 uM
Chain of D(2) dopamine receptor (P14416 whole entry): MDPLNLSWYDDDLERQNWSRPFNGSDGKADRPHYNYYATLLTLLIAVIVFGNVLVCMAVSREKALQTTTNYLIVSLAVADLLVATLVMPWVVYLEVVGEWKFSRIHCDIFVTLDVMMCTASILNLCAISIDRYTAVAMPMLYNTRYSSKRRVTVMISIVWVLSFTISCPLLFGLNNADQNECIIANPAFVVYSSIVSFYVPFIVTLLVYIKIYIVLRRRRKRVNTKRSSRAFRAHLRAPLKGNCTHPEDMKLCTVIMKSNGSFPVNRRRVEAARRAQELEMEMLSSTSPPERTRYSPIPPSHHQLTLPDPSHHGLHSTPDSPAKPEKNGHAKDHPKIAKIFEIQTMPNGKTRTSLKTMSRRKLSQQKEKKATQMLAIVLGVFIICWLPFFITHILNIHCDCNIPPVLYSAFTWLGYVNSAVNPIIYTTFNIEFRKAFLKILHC

Chain of Voltage-gated inwardly rectifying potassium channel KCNH2 (Q12809 whole entry): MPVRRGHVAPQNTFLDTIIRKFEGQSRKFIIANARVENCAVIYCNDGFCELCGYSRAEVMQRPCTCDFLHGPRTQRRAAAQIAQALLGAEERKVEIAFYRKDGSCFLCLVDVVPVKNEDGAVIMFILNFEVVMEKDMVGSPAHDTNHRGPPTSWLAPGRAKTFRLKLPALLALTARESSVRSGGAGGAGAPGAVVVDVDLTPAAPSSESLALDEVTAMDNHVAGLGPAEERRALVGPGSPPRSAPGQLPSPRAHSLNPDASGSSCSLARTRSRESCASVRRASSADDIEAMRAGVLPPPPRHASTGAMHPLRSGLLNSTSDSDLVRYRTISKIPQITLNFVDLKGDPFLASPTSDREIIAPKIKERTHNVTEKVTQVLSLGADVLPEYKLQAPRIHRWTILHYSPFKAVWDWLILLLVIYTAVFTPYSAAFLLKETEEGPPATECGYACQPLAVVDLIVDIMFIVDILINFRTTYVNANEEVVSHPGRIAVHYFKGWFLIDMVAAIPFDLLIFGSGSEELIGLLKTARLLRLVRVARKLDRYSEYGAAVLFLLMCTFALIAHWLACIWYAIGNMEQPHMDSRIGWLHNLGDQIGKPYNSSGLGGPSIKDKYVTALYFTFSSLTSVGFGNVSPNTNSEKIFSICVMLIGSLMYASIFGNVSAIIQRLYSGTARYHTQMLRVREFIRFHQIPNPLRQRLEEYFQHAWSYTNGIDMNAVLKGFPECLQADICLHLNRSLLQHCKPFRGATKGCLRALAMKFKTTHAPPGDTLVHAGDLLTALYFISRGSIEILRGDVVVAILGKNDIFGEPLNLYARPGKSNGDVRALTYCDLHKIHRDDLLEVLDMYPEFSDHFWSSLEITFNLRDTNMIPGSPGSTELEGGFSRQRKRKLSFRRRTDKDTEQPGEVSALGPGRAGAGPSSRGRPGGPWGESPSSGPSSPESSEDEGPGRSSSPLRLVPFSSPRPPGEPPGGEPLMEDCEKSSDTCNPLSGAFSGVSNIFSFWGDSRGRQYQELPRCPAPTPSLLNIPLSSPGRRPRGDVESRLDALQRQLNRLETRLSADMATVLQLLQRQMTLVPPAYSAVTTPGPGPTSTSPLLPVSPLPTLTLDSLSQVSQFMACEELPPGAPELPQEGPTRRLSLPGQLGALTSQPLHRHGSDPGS

## O=c1ccc(CN2CCN([C@H]3CC[C@@](O)(c4cccc(C(F)(F)F)c4)CC3)CC2)c[nH]1
[1]
  inhibition (INH): Not Active
[2]
  inhibition (INH): Not Active
HEK293
  Activity: inactive
D(2) dopamine receptor
  inhibition (INH): Not Active

Reference: ChEMBL document CHEMBL4680064, “Natural product inspired optimization of a selective TRPV6 calcium channel inhibitor” (RSC Med Chem, 2020)
